Reference: ChEMBL document CHEMBL2311328, “Molecular docking and synthesis of novel quinazoline analogues as inhibitors of transcription factors NF-κB activation and their anti-cancer activities” (2013)
The source made the active and inactive calls. No cut-off for these calls is given here.

What was measured:
[1] = test system: HepG2; assay: Cytotoxicity against human HepG2 cells assessed as cellular growth at 50 uM incubated for 1 hr prior to TNF alpha stimulation measured after 48 hrs by SRB assay; type: functional
Method in brief: (§1)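 HepG2 cells in DMEM with 10% FBS and penicillin/streptomycin were allowed to adhere 24 h, and a T0 plate was fixed. Compound was given for 1 h at 37 °C, with or without 20 ng/ml TNFα, then 48 h more. Cells were stained with 0.4% SRB for 30 min at RT, washed in 1% acetic acid, and solubilized in 10 mM Tris. OD read at 515 nm; one-way ANOVA.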

[2] = test system: HepG2; assay: Cytotoxicity against human HepG2 cells assessed as cellular growth at 50 uM after 48 hrs by SRB assay in absence of TNFalpha; type: functional; method in brief: as §1
[3] = test system: HepG2; assay: Inhibition of TNFalpha-induced NFkappaB (unknown origin)-dependent transcriptional activity expressed in human HepG2 cells at 1 uM incubated for 1 hr prior to TNFalpha induction measured after 6 hrs by dual-luciferase reporter gene assay; type: cell-based
Method in brief: (§2)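 HepG2 cells in DMEM with 10% FBS were lipofectamine-transfected with 10 ng/well pGL4.32 NF-κB-Luc plus Renilla control. Compound in DMSO was given in fresh medium for 1 h at 37 °C, then TNFα (final 20 ng/ml) for 6 h. Cells were lysed in passive lysis buffer. Firefly light units were normalized to Renilla; one-way ANOVA.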

[4] = test system: RXF 393; assay: Cytotoxicity against human RXF393 cells after 48 hrs by SRB assay; type: functional; conditions: RXF 393, 48 h
Method in brief: (§3)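 Screened by the NCI Developmental Therapeutics Program in dose-response format. GI50 was determined by the sulforhodamine B protocol.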

[5] = test system: HCC 2998; assay: Cytotoxicity against human HCC2998 cells after 48 hrs by SRB assay; type: functional; conditions: HCC 2998, 48 h; method in brief: as §3
[6] = test system: A498; assay: Cytotoxicity against human A498 cells after 48 hrs by SRB assay; type: functional; conditions: A498, 48 h; method in brief: as §3
[7] = test system: OVCAR-3; assay: Cytotoxicity against human OVCAR3 cells after 48 hrs by SRB assay; type: functional; conditions: OVCAR-3, 48 h; method in brief: as §3
[8] = test system: OVCAR-4; assay: Cytotoxicity against human OVCAR4 cells after 48 hrs by SRB assay; type: functional; conditions: OVCAR-4, 48 h; method in brief: as §3
[9] = test system: SNB-75; assay: Cytotoxicity against human SNB75 cells after 48 hrs by SRB assay; type: functional; conditions: SNB-75, 48 h; method in brief: as §3
[10] = test system: MDA-MB-231; assay: Cytotoxicity against human MDA-MB-231 cells after 48 hrs by SRB assay; type: functional; conditions: MDA-MB-231, 48 h; method in brief: as §3
[11] = test system: CAKI-1; assay: Cytotoxicity against human Caki1 cells after 48 hrs by SRB assay; type: functional; conditions: CAKI-1, 48 h; method in brief: as §3
[12] = test system: MDA-MB-435; assay: Cytotoxicity against human MDA-MB-435 cells after 48 hrs by SRB assay; type: functional; conditions: MDA-MB-435, 48 h; method in brief: as §3
[13] = test system: TK-10; assay: Cytotoxicity against human TK10 cells after 48 hrs by SRB assay; type: functional; conditions: TK-10, 48 h; method in brief: as §3
[14] = test system: UO-31; assay: Cytotoxicity against human UO31 cells after 48 hrs by SRB assay; type: functional; conditions: UO-31, 48 h; method in brief: as §3
[15] = test system: SNB-19; assay: Cytotoxicity against human SNB19 cells after 48 hrs by SRB assay; type: functional; conditions: SNB-19, 48 h; method in brief: as §3
[16] = test system: DU-145; assay: Cytotoxicity against human DU145 cells after 48 hrs by SRB assay; type: functional; conditions: DU-145, 48 h; method in brief: as §3
[17] = test system: M14; assay: Cytotoxicity against human M14 cells after 48 hrs by SRB assay; type: functional; conditions: M14, 48 h; method in brief: as §3
[18] = Cytotoxicity against human SKOC3 cells after 48 hrs by SRB assay; type: functional; conditions: SKOC3, 48 h; method in brief: as §3
[19] = test system: UACC-62; assay: Cytotoxicity against human UACC62 cells after 48 hrs by SRB assay; type: functional; conditions: UACC-62, 48 h; method in brief: as §3
[20] = test system: IGROV-1; assay: Cytotoxicity against human IGROV1 cells after 48 hrs by SRB assay; type: functional; conditions: IGROV-1, 48 h; method in brief: as §3
[21] = test system: MCF7; assay: Cytotoxicity against human MCF7 cells after 48 hrs by SRB assay; type: functional; conditions: MCF7, 48 h; method in brief: as §3
[22] = test system: KM12; assay: Cytotoxicity against human KM12 cells after 48 hrs by SRB assay; type: functional; conditions: KM12, 48 h; method in brief: as §3
[23] = Cytotoxicity against human NCI-ADR-RES cells after 48 hrs by SRB assay; type: functional; method in brief: as §3
[24] = test system: OVCAR-8; assay: Cytotoxicity against human OVCAR8 cells after 48 hrs by SRB assay; type: functional; conditions: OVCAR-8, 48 h; method in brief: as §3
[25] = test system: HCT-15; assay: Cytotoxicity against human HCT15 cells after 48 hrs by SRB assay; type: functional; conditions: HCT-15, 48 h; method in brief: as §3
[26] = test system: SF-295; assay: Cytotoxicity against human SF295 cells after 48 hrs by SRB assay; type: functional; conditions: SF-295, 48 h; method in brief: as §3
[27] = test system: SW-620; assay: Cytotoxicity against human SW620 cells after 48 hrs by SRB assay; type: functional; conditions: SW-620, 48 h; method in brief: as §3
[28] = test system: SK-MEL-2; assay: Cytotoxicity against human SK-MEL-2 cells after 48 hrs by SRB assay; type: functional; conditions: SK-MEL-2, 48 h; method in brief: as §3
[29] = test system: LOX IMVI; assay: Cytotoxicity against human LOXIMVI cells after 48 hrs by SRB assay; type: functional; method in brief: as §3
[30] = test system: BT-549; assay: Cytotoxicity against human BT549 cells after 48 hrs by SRB assay; type: functional; conditions: BT-549, 48 h; method in brief: as §3
[31] = test system: T47D; assay: Cytotoxicity against human T47D cells after 48 hrs by SRB assay; type: functional; method in brief: as §3
[32] = test system: 786-0; assay: Cytotoxicity against human 786-0 cells after 48 hrs by SRB assay; type: functional; conditions: 786-0, 48 h; method in brief: as §3
[33] = test system: SF-539; assay: Cytotoxicity against human SF539 cells after 48 hrs by SRB assay; type: functional; conditions: SF-539, 48 h; method in brief: as §3
[34] = test system: PC-3; assay: Cytotoxicity against human PC3 cells after 48 hrs by SRB assay; type: functional; conditions: PC-3, 48 h; method in brief: as §3
[35] = test system: U-251; assay: Cytotoxicity against human U251 cells after 48 hrs by SRB assay; type: functional; conditions: U-251, 48 h; method in brief: as §3
[36] = test system: SF-268; assay: Cytotoxicity against human SF268 cells after 48 hrs by SRB assay; type: functional; conditions: SF-268, 48 h; method in brief: as §3
[37] = test system: COLO 205; assay: Cytotoxicity against human COLO205 cells after 48 hrs by SRB assay; type: functional; conditions: COLO 205, 48 h; method in brief: as §3
[38] = test system: UACC-257; assay: Cytotoxicity against human UACC257 cells after 48 hrs by SRB assay; type: functional; conditions: UACC-257, 48 h; method in brief: as §3
[39] = test system: HCT-116; assay: Cytotoxicity against human HCT116 cells after 48 hrs by SRB assay; type: functional; conditions: HCT-116, 48 h; method in brief: as §3
[40] = test system: SN12C; assay: Cytotoxicity against human SN12C cells after 48 hrs by SRB assay; type: functional; method in brief: as §3
[41] = test system: Malme-3M; assay: Cytotoxicity against human MALME-3M cells after 48 hrs by SRB assay; type: functional; method in brief: as §3
[42] = test system: SK-MEL-28; assay: Cytotoxicity against human SK-MEL-28 cells after 48 hrs by SRB assay; type: functional; conditions: SK-MEL-28, 48 h; method in brief: as §3
[43] = test system: Hs-578T; assay: Cytotoxicity against human Hs578T cells after 48 hrs by SRB assay; type: functional; method in brief: as §3
[44] = test system: HepG2; assay: Inhibition of TNFalpha-induced NFkappaB (unknown origin)-dependent transcriptional activity expressed in human HepG2 cells at 0.1 to 10 uM incubated for 1 hr prior to TNFalpha induction measured after 6 hrs by dual-luciferase reporter gene assay; type: cell-based; method in brief: as §2
[45] = test system: EKVX; assay: Induction of apoptosis in TNFalpha-stimulated human EKVX cells at 1 uM incubated for 1 hr prior to TNFalpha stimulation measured after 18 hrs by TUNEL assay; type: functional, cell-based
Method in brief: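 EKVX cells in RPMI 1640 with 10% FBS were grown on glass coverslips. Compound was given for 1 h at 37 °C, then 20 ng/ml TNFα for 18 h. Cells were fixed in 3.7% paraformaldehyde, treated with proteinase K for 30 min, then TUNEL-labelled with streptavidin-fluorescein plus DAPI. Scored by fluorescence microscopy.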

Oc1ccccc1CN1CCN(c2nc(-c3ccccc3)nc3ccccc23)CC1
Activity [1]: 13% | Activity [2]: 14.6% | inhibition [3]: Active

c1ccc2c(NCCc3c[nH]c4ccccc34)ncnc2c1
GI50 [4]: 30.9 µM | GI50 [5]: 26.3 µM | GI50 [6]: 2.8 µM | GI50 [7]: 19.1 µM | GI50 [8]: 1.5 µM | GI50 [9]: 22.9 µM | GI50 [10]: 21.9 µM | GI50 [11]: 2.2 µM | GI50 [12]: 10.2 µM | GI50 [13]: 20.4 µM | Activity [1]: -30% | GI50 [14]: 14.5 µM | Activity [2]: -22.3% | GI50 [15]: 50.1 µM | GI50 [16]: 27.5 µM | GI50 [17]: 24.6 µM | GI50 [18]: 58.9 µM | GI50 [19]: 14.1 µM | GI50 [20]: 14.1 µM | GI50 [21]: 11.2 µM | GI50 [22]: 19.1 µM | GI50 [23]: 5.6 µM | GI50 [24]: 5.5 µM | GI50 [25]: 24 µM | inhibition [3]: Active | GI50 [26]: 3.5 µM | GI50 [27]: 41.7 µM | GI50 [28]: 30.9 µM | GI50 [29]: 15.5 µM | GI50 [30]: 12.3 µM | GI50 [31]: 12 µM | GI50 [32]: 33.9 µM | GI50 [33]: 39.8 µM | GI50 [34]: 19.5 µM | GI50 [35]: 30.9 µM | GI50 [36]: 34.7 µM | GI50 [37]: 28.2 µM | GI50 [38]: 9.8 µM | GI50 [39]: 6.3 µM | GI50 [40]: 30.2 µM | GI50 [41]: 29.5 µM | GI50 [42]: 25.1 µM | GI50 [43]: 60.3 µM

Oc1ccc(Br)cc1CN1CCN(c2nc(-c3ccccc3)nc3ccccc23)CC1
Activity [1]: 13% | Activity [2]: 15.5% | inhibition [3]: Active

Oc1ccc(CN2CCN(c3ncnc4ccccc34)CC2)cc1
Activity [1]: -13.3% | Activity [2]: -5.3% | inhibition [3]: Active

c1ccc(-c2nc(NCCc3c[nH]c4ccccc34)c3ccccc3n2)cc1
GI50 [4]: 1.9 µM | GI50 [5]: 2.1 µM | GI50 [6]: 2 µM | GI50 [7]: 2.9 µM | GI50 [8]: 3.6 µM | GI50 [9]: 5.9 µM | GI50 [10]: 3.1 µM | GI50 [11]: 3.1 µM | GI50 [12]: 2.3 µM | GI50 [13]: 2.8 µM | Activity [1]: -46.7% | GI50 [14]: 3 µM | Activity [2]: -35.3% | GI50 [15]: 5.1 µM | GI50 [16]: 4.7 µM | GI50 [17]: 2.6 µM | GI50 [18]: 3.7 µM | GI50 [19]: 2 µM | GI50 [20]: 3.2 µM | GI50 [21]: 4.2 µM | GI50 [22]: 2.8 µM | inhibition [44]: Active | GI50 [23]: 2.6 µM | GI50 [24]: 2.2 µM | GI50 [25]: 2.5 µM | inhibition [3]: Active | GI50 [26]: 2 µM | GI50 [27]: 3 µM | GI50 [28]: 3 µM | GI50 [29]: 2.2 µM | GI50 [30]: 4.4 µM | GI50 [31]: 2.4 µM | GI50 [32]: 2.5 µM | GI50 [33]: 2 µM | GI50 [34]: 2.4 µM | GI50 [35]: 3.2 µM | GI50 [36]: 4.6 µM | GI50 [37]: 2.2 µM | GI50 [38]: 3.2 µM | GI50 [39]: 2.8 µM | Activity [45]: Active | GI50 [40]: 3.9 µM | GI50 [41]: 2.8 µM | GI50 [42]: 6.2 µM | GI50 [43]: 3.4 µM

Oc1ccc(Br)cc1CN1CCN(c2ncnc3ccccc23)CC1
Activity [1]: -29.9% | Activity [2]: -22% | inhibition [3]: Active

Oc1ccccc1CN1CCN(c2ncnc3ccccc23)CC1
Activity [1]: -26% | Activity [2]: -21.7% | inhibition [3]: Active
